The target in experiment [1] is T1, Toll-like receptor 9 (Mus musculus) (UniProt Q9EQU3).
T1 sequence (whole entry): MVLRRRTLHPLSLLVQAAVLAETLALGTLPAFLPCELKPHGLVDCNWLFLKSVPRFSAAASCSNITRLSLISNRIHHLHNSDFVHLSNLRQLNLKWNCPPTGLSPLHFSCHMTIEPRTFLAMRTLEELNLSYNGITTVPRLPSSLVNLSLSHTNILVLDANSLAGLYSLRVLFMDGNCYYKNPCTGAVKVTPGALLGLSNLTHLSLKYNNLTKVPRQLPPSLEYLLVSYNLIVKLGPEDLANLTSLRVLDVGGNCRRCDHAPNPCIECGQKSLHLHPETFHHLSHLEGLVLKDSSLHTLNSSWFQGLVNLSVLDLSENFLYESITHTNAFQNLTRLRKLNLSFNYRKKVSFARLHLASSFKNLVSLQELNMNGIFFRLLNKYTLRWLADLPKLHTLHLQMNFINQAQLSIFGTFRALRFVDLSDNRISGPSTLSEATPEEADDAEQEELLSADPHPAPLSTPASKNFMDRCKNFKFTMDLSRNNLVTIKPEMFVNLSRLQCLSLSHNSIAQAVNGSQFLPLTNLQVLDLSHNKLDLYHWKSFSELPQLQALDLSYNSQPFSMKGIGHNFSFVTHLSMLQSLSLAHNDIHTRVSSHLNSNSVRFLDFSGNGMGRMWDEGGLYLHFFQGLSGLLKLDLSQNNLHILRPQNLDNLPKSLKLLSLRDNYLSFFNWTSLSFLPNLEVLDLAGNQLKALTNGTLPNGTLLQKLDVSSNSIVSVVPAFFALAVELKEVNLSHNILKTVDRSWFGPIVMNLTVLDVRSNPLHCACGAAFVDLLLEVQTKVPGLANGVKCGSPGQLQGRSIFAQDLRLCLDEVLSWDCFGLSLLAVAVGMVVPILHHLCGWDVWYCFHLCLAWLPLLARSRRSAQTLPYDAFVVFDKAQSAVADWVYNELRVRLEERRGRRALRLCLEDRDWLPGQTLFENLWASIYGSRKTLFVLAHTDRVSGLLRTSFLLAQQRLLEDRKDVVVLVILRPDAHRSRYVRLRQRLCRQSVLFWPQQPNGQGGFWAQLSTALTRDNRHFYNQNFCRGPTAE
Nature of the experiment: Inhibition of TLR9-mediated NFkappaB p65 activation in CpG-stimulated BALB/c mouse BMDM at 5 ug/ml preincubated for 18 hrs followed by CpG challenge measured after 1 hr by TransAM ELISA. In short, it runs like this:
(§1)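 Bone marrow macrophages (4 × 10^6/well) had their medium changed after 24 h, were pretreated with compounds at 5 μg/mL for 18 h, then stimulated for 1 h with 100 ng/mL LPS, 10 ng/mL BLP or 1 μM CpG. Activated NFκB p65 in nuclear extracts was measured by TransAM ELISA in duplicate.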
For orientation: In an ELISA, binding on a coated surface is turned into a signal by an enzyme label.

In another experiment the test system is Mus musculus. Nature of the experiment: Antiinflammatory activity in DBA/1 mouse collagen-induced arthritis model assessed as reduction in number of gammadelta+ T cells at 50 ug/kg, sc administered 2 days prior to collagen challenge continued till day 21 post collagen challenge. Format: functional, organism-based. Particulars: T-cell. In short, it runs like this:
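Dosing was 1 μg/dose or PBS given subcutaneously on days −2, 0 and 21 of CIA. Total, CD4+, CD8+ and γδ T cell numbers in draining lymph nodes were counted by flow cytometry for each mouse. Naive mice not exposed to collagen served as a further control (naive n = 7; PBS and treated n = 13).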

Experiment [2] addresses T1, Toll-like receptor 9 (Mus musculus). Nature of the experiment: Inhibition of TLR9 in BALB/c mouse BMDM assessed as downregulation of CpG-stimulated IL-6 level at 5 ug/ml preincubated for 18 hrs followed by CpG challenge measured after 24 hrs by ELISA relative to control. In a few lines: (§2)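 BALB/c male bone marrow macrophages were differentiated 7 days with L929 supernatant (≥99% CD11b+/F4/80+). Cells were plated at 2 × 10^5/well in triplicate, rested overnight, and given compounds at 5 μg/mL for 18 h. They were then stimulated with 100 ng/mL S. minnesota LPS, 10 ng/mL Pam3CSK4 (BLP) or 0.01 μM CpG for 24 h. Supernatant IL-12p40 and IL-6 were measured by ELISA (sensitivity 16 pg/mL).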

The target in experiment [3] is T2, TLR2/TLR6 (Mus musculus) (UniProt Q9QUN7+Q9EPW9). The experiment can be described thus: Inhibition of TLR2/6 in BALB/c mouse BMDM assessed as downregulation of BLP-stimulated IL-12p40 level at 5 ug/ml preincubated for 18 hrs followed by BLP challenge measured after 24 hrs by ELISA relative to control. Format: protein-complex assay. In a few lines: as §2
For experiment [4], the target named is T2, TLR2/TLR6 (Mus musculus). Nature of the experiment: Inhibition of TLR2/6-mediated NFkappaB p65 activation in BLP-stimulated BALB/c mouse BMDM at 5 ug/ml preincubated for 18 hrs followed by BLP challenge measured after 1 hr by TransAM ELISA. Format: protein-complex assay. In short, it runs like this:
as §1

Experiment [5] deals with T3, Toll-like receptor 4 (Mus musculus) (UniProt Q9QUK6).
T3 sequence (whole entry): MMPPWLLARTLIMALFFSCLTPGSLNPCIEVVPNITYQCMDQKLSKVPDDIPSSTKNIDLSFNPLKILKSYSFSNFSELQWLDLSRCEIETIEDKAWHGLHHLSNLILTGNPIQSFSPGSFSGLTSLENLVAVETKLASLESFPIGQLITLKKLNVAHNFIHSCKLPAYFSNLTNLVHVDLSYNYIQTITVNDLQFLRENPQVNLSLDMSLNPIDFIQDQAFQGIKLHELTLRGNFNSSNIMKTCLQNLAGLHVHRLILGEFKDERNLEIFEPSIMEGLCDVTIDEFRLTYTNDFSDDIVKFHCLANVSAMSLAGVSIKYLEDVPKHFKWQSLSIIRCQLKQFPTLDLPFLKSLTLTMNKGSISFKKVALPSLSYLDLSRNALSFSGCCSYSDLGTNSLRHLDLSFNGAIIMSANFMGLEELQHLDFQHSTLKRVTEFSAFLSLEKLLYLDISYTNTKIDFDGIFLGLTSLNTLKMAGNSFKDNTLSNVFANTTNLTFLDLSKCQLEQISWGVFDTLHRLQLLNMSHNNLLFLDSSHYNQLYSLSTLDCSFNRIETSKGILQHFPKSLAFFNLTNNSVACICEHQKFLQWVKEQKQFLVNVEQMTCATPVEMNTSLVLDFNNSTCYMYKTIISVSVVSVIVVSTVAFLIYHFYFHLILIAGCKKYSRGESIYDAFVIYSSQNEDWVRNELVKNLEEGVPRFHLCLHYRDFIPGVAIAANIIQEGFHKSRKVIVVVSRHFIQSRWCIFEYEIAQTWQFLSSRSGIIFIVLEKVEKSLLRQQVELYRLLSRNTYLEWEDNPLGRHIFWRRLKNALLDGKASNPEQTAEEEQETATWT
The experiment can be described thus: Inhibition of TLR4 in BALB/c mouse BMDM assessed as reduction of LPS-stimulated IL-6 production at 5 ug/ml preincubated for 18 hrs followed by LPS challenge measured after 24 hrs by ELISA. In short, it runs like this:
as §2

Experiment [6] addresses T2, TLR2/TLR6 (Mus musculus). Nature of the experiment: Inhibition of TLR2/6 in BALB/c mouse BMDM assessed as downregulation of BLP-stimulated IL-6 level at 5 ug/ml preincubated for 18 hrs followed by BLP challenge measured after 24 hrs by ELISA relative to control. Format: protein-complex assay. In short, it runs like this:
as §2

Consider one compound from ChEMBL document CHEMBL3108700, “Designing anti-inflammatory drugs from parasitic worms: a synthetic small molecule analogue of the Acanthocheilonema viteae product ES-62 prevents development of collagen-induced arthritis” (J Med Chem, 2013).

SMILES strings stand for the structures. Calls of active or inactive are those of the source. Unless noted, no cut-off for these calls is given here.

For the compound `CN(C)CCS(=O)(=O)Cc1ccc(Br)cc1`, the inhibition result (in experiment [1]; in experiment [2]; at TLR2/TLR6 (Mus musculus) [3]; at TLR2/TLR6 (Mus musculus) [4]; in experiment [5]) was “Active” in each case. The result in the experiment on Mus musculus was Active. Moreover, the inhibition result at TLR2/TLR6 (Mus musculus) [6] is “inactive”.
